Screening data: PubChem, several laboratories
UHRF1 MBD2 ctr: UHRF1 methyl-DNA binding inhibition; AID 687016; inhibition, % at 4.4 µM; UHRF1 binding to methylated oligo, TR-FRET; Q96T88; 370,000 compounds, 0.75% hits; in the data active = inhibition above about 21%;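 note: UHRF1 SRA domain binding a hemimethylated CpG hairpin DNA probe; 0% = median of test compound wells and 100% = reference inhibitor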
Target sequence (Q96T88 whole entry, looked up, the tested form may be a part): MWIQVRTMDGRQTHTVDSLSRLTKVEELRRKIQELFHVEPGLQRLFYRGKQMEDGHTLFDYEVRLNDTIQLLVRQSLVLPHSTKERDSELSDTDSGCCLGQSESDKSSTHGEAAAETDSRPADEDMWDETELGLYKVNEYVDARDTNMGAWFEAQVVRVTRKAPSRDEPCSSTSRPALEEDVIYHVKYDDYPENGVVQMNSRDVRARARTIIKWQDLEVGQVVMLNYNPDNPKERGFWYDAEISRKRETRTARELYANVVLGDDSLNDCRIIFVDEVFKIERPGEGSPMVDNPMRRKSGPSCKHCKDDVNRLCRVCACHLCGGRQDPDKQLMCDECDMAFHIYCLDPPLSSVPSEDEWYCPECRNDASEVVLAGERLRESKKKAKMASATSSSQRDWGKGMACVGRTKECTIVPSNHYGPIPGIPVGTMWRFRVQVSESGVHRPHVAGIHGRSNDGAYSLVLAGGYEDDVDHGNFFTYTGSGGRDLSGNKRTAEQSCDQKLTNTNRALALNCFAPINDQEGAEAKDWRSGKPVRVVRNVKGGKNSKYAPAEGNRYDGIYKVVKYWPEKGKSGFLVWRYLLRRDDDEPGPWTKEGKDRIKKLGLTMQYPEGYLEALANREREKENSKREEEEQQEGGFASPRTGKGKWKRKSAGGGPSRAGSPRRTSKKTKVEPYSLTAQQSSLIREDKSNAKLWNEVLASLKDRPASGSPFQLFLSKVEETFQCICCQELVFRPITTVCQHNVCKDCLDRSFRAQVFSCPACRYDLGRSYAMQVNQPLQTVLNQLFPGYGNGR
TDP2 inh: blocks human TDP2 phosphodiesterase activity | O95551 | recombinant TDP2, T5PNP hydrolysis, p-nitrophenol absorbance 415 nm | inhibition, % at 12.8 µM | 370,000 compounds, 0.34% hits;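 active = inhibition above the mean of all tested compounds plus 3 SD, set per campaign, cut at about 25% in these data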;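 note: 0% = DMSO with enzyme and 100% = buffer with substrate but no TDP2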
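System: recombinant human TDP2 / Amount: 120 nM TDP2 per well / Also added: 5 mM T5PNP chromogenic substrate / Doses: 12.8 µM single point, 1% DMSO / Incubation: 2 h at 37 °C / Detection: p-Nitrophenol epi absorbance / Evaluation: % inhibition relative to enzyme-containing and enzyme-free wells / Repeats: singlicate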
NSD2 HMT inh: inhibitors of human histone methyltransferase NSD2; O96028; NSD2 peptide methylation, AlphaScreen, 120 min; inhibition, % at 12.5 µM; 310,000 compounds, 0.54% hits; in the data active = inhibition above about 50%
MBD2 inh: blocks human MBD2 binding to methylated DNA. TR-FRET, MBD2 binding to methylated oligonucleotide. AID 686964. inhibition, % at 4.4 µM. 370,000 compounds, 0.31% hits. Q9UBB5; in the data active = inhibition above about 13%
CASP6 VEID inh: inhibitors of human caspase-6. P55212. 350,000 compounds, 0.53% hits. inhibition, % at 12.5 µM. purified caspase-6, Z-VEID-R110 cleavage fluorescence. AID 686996;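 active = mean inhibition across replicates at least about 35%, with every replicate also reaching that limit, limit read from the data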;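 note: 0% = median of neutral control wells and 100% = no fluorescence left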
LEDGF integ inh: blocks HIV-1 LEDGF/p75-dependent DNA integration | inhibition, % at 3.7 µM | TR-FRET IN-LEDGF/p75 DNA integration, Eu/Cy5 | AID 743269 | 370,000 compounds, 0.64% hits;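 active = inhibition above the screen-wide mean plus 3 SD, cut at about 13% in these data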;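 note: signal is the Cy5 over europium emission ratio at 671 and 618 nm; 0% = plate median of compound wells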
Active calls of the source: *; x = not tested or not shown. A selection: hits, their analogues and other compounds. The true share with any hit is near 1.8%.

SMILES | UHRF1 MBD2 ctr | TDP2 inh | NSD2 HMT inh | MBD2 inh | CASP6 VEID inh | LEDGF integ inh
CCOC(=O)c1c(N)sc(N)c1C(=O)OCC | -1 | -14 | 2 | -4 | 2 | 0
C[C@H]1CCCCO[C@H](CN(C)C(=O)c2ccccc2)[C@@H](C)CN([C@@H](C)CO)C(=O)c2cc(NC(=O)Nc3ccc4c(c3)OCO4)ccc2O1 | x | x | x | x | 23 | x
CO[C@H]1CN(C)C(=O)c2ccc(NS(=O)(=O)c3cccc(Cl)c3)cc2OC[C@@H](C)NC[C@H]1C | x | x | x | x | 41* | x
CCOC(=O)C(=O)Nc1nc(-c2ccccc2)c(-c2ccccc2)o1 | 1 | -14 | x | -2 | 1 | 0
C[C@@H]1CN([C@@H](C)CO)C(=O)c2ccccc2-c2ccccc2CO[C@H]1CN(C)S(=O)(=O)c1ccc(C(F)(F)F)cc1 | x | x | x | x | 0 | x
CCN(CC)C(=O)Oc1ccc2c(c1)O/C(=C\c1ccco1)C2=O | 5 | -6 | 5 | 4 | 17 | 2
COCCCNC(=O)[C@@]1(Cc2ccccc2N=[N+]=[N-])N=C(c2ccc(OCCCO)cc2)O[C@H]1c1ccccc1N=[N+]=[N-] | x | x | x | x | -1 | x
Cc1ccc(S(=O)(=O)Nc2ccccc2-c2ccccc2)cc1 | -2 | -1 | -1 | -3 | x | 0
O=[N+]([O-])c1cccc2c1ccc1ncccc12 | 49* | -2 | 1 | -2 | 1 | -2
CC(NC(=O)C(=S)N1CCN(C)CC1)c1ccccc1 (centres undefined) | 21* | 4 | 1 | 3 | 3 | 1
CCCOC(=O)c1c(NC(=O)C2CCCO2)sc(C(=O)OC)c1C (centres undefined) | 25* | 3 | 0 | 2 | -4 | 2
Fc1ccccc1/C=N/Nc1nn[nH]n1 | -2 | -5 | -7 | 0 | x | 2
CCCCCn1nnnc1-c1nc2cc(C)c(C)cc2[nH]c1=O | -6 | 2 | x | -3 | 42* | 11
COC(=O)c1ccc2nc(C3CCCCC3)c(Cc3ccc(OC)cc3C)n2c1 | 21* | 0 | x | 9 | 2 | -1
O=C(c1c(O)cc(O)cc1O)C1c2c(cc(O)c3c2O[C@H](c2ccc(O)cc2)[C@@H](O)C3)OC1c1ccc(O)cc1 (some centres undefined) | -1 | 5 | x | 3 | 37* | 10
CCCCN1C(=N)N([C@@H](CCC)CN2CCC[C@H]2CN2C(N)=NC[C@@H]2Cc2ccccc2)C[C@H]1Cc1ccccc1 | 3 | -14 | x | -1 | -4 | 5
COc1ccc2c3c(n(C)c2c1)[C@H](CO)N(C(=O)Nc1ccc(F)cc1)CC31CCN(Cc2cccc(F)c2)CC1 | x | x | x | x | 2 | x
O=C(Nc1ccc2c(c1)[C@H]1C[C@H](CC(=O)N3CCCCC3)O[C@H](CO)[C@H]1O2)Nc1ccccc1F | x | x | x | x | 2 | x
CC1Cc2ccccc2N1C(=O)CSc1ccccn1 (centres undefined) | 5 | -1 | -3 | 4 | 1 | -6
O=C(C[C@H]1C=C[C@@H](NS(=O)(=O)c2ccc(F)cc2)[C@H](CO)O1)NCc1ccccc1F | x | x | x | x | 0 | x
C[C@@H]1CN([C@@H](C)CO)C(=O)c2cc(NC(=O)C3CC3)ccc2O[C@@H]1CN(C)S(=O)(=O)c1ccc(F)cc1 | x | x | x | x | -5 | x
CC1(C)N([O-])c2cc([N+](=O)[O-])ccc2[N+]1=O | 7 | 6 | 85* | -10 | 38* | 21*
COc1ccc(-c2cc3c(=O)n(CC(=O)NCCCN4CCN(Cc5ccccc5)CC4)ncn3n2)cc1 | 3 | -5 | -5 | 5 | 40* | 1
N#Cc1c(=O)c2nc(NCc3ccccc3)ncc2n2ccccc12 | -12 | 10 | 5 | -4 | x | 44*
CCCCN(C(=O)CCC(=O)OCC(=O)NCc1ccccc1)c1c(N)n(CCC)c(=O)[nH]c1=O | 0 | -1 | 1 | 1 | 0 | 1
SMILES | UHRF1 MBD2 ctr | TDP2 inh | NSD2 HMT inh | MBD2 inh | CASP6 VEID inh | LEDGF integ inh
O=C(NCC1OCCc2ccccc21)c1ccc(NC(=O)c2ccccc2Cl)cc1 (centres undefined) | 21* | -4 | -3 | 6 | x | -1
O=C(Cn1cnc2c(OCc3ccccc3)ncnc21)NCc1ccc2[nH]ccc2c1 | -1 | -4 | x | -2 | -2 | -2
O=[N+]([O-])c1ccc(O)c2cccnc12 | -9 | -3 | -1 | -12 | 4 | 2
CSCCC(NC(=O)COc1ccccc1)C(=O)N(C)CC(=O)Nc1c(C)cccc1C (centres undefined) | 0 | 6 | -1 | -1 | 42* | 0
CCN(C1CCCCC1)S(=O)(=O)c1ccc(OC)c(C)c1 | 24* | 5 | -4 | 8 | x | -1
N#Cc1ccc(-c2ccc3c(c2)[C@@H]2[C@@H](CCN2C(=O)c2ccc4c(c2)OCO4)[C@@H](CO)N3)cc1 | x | x | x | x | -2 | x
C#CC(C)(C)NC(=O)c1ccc(-c2ccccc2F)cc1 | 7 | -6 | 14 | 6 | 44* | 4
CC(C)C[C@H]1CN(CCCC[C@@H]2CNC(=O)C(=O)N2CC2CCCCC2)C(=O)C(=O)N1CCc1ccccc1 | 21* | -7 | x | 4 | 0 | 6
C=CCNC(=O)COc1ccccc1C#N | 2 | 0 | -1 | -4 | 52* | -5
Cc1ccc(OCc2ccc(C(=O)Nc3ccc(C(N)=O)cc3)o2)c([N+](=O)[O-])c1 | 34* | -6 | 0 | 10 | -1 | 0
CCCc1nc2c3ccccc3ccn2c1Cc1cccc(Cl)c1 | 24* | -2 | x | 11 | 5 | -2
O=c1[nH]c(SCc2nc3ccccc3c(=O)n2-c2ccccc2)nc2ccccc12 | 35* | 4 | -1 | -7 | x | 3
CC(C)C(NC(=O)C1CCCCC1)C(=O)NCCc1ccccc1 (centres undefined) | 21* | 3 | x | 6 | 1 | -1
OC1CCCN(CC(O)COC(c2ccccc2)c2ccccc2)C1 (centres undefined) | 0 | 2 | 2 | 1 | 3 | -2
CO[C@H]1CN(C)C(=O)c2cc(NC(=O)C3CC3)ccc2OC[C@@H](C)N(C(=O)c2ccccc2)C[C@H]1C | x | x | x | x | 0 | x
CC(=O)n1c(-c2ccccc2)c(CO)c2ccccc21 | -1 | 2 | x | 0 | -3 | -1
CC1(C)C(=O)Nc2ccccc2N1C(=O)COC(=O)c1ccc([N+](=O)[O-])o1 | -6 | 3 | 0 | 1 | 47* | 0
O=C(c1ccco1)N1CCN(C(c2cccs2)c2nnnn2C2CCCCC2)CC1 (centres undefined) | 86* | 6 | x | 4 | -2 | 2
O=S(=O)(NCC(c1cccnc1)N1CCOCC1)c1ccccc1 (centres undefined) | 13 | 8 | x | 2 | 3 | 0
Cc1ccccc1S(=O)(=O)N1C[C@H](O)COC[C@H]2O[C@@H](CC(=O)N3CCOCC3)CC[C@@H]21 | x | x | x | x | -2 | x
